{
  "source": "ChEMBL document CHEMBL1649533",
  "about": "“GES-11, a novel integron-associated GES variant in Acinetobacter baumannii” (2009)",
  "format_in_all_cases": "functional",
  "key": {"Escherichia coli [1]": {"test_system": "Escherichia coli", "assay": "Antibacterial activity against ESBL-positive Escherichia coli Top10 harboring plasmid AT517"}, "Acinetobacter baumannii [2]": {"test_system": "Acinetobacter baumannii", "assay": "Antibacterial activity against Acinetobacter baumannii BM4652", "outline": "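MIC by Etest on Mueller-Hinton agar; interpretation by Comité de l'Antibiogramme de la Société Française de Microbiologie breakpoints. A. baumannii BM4652 is the recipient strain used in conjugation with BM4674 (solid medium; transconjugants selected on apramycin 80 μg/ml plus ceftazidime 16 μg/ml). MIC values in μg/ml.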"}, "Escherichia coli [3]": {"test_system": "Escherichia coli", "assay": "Antibacterial activity against […] OmpF and OmpC porin-deficient Escherichia coli HB4"}, "Escherichia coli [4]": {"test_system": "Escherichia coli", "assay": "Antibacterial activity against Escherichia coli Top10"}, "Acinetobacter baumannii [5]": {"test_system": "Acinetobacter baumannii", "assay": "Antibacterial activity against Acinetobacter baumannii BM4652 harboring plasmid IP847"}, "Escherichia coli [6]": {"test_system": "Escherichia coli", "assay": "Antibacterial activity against […] OmpF and OmpC porin-deficient Escherichia coli HB4 harboring plasmid AT517"}, "Acinetobacter baumannii [7]": {"test_system": "Acinetobacter baumannii", "assay": "Antibacterial activity against Acinetobacter baumannii BM4674 isolated from the tibia fracture of a patient by Etest method", "outline": "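MICs read by Etest gradient strips on Mueller-Hinton agar against the clinical isolate (Nancy, France, September 2008); reported in μg/ml and interpreted with Comité de l'Antibiogramme de la Société Française de Microbiologie breakpoints.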"}},
  "data": [
    {"smiles": "C[C@H]1[C@H](NC(=O)/C(=N\\OC(C)(C)C(=O)O)c2csc(N)n2)C(=O)N1S(=O)(=O)O", "note": "[AZTREONAM]", "values": [
      {"measurement": "MIC", "setting": "Escherichia coli [1]", "value": 24, "unit": "mg/L"},
      {"measurement": "MIC", "setting": "Acinetobacter baumannii [2]", "value": 1, "unit": "mg/L"},
      {"measurement": "MIC", "setting": "Escherichia coli [3]", "value": 0.75, "unit": "mg/L"},
      {"measurement": "MIC", "setting": "Escherichia coli [4]", "value": 0.125, "unit": "mg/L"},
      {"measurement": "MIC", "setting": "Acinetobacter baumannii [5]", "value": "> 256", "unit": "mg/L"},
      {"measurement": "MIC", "setting": "Escherichia coli [6]", "value": 48, "unit": "mg/L"},
      {"measurement": "MIC", "setting": "Acinetobacter baumannii [7]", "value": "> 256", "unit": "mg/L"}
    ]},
    {"smiles": "CO/N=C(\\C(=O)N[C@@H]1C(=O)N2C(C(=O)O)=C(COC(C)=O)CS[C@H]12)c1csc(N)n1", "note": "[CEFOTAXIME]", "values": [
      {"measurement": "MIC", "setting": "Escherichia coli [1]", "value": "> 256", "unit": "mg/L"},
      {"measurement": "MIC", "setting": "Acinetobacter baumannii [2]", "value": 1, "unit": "mg/L"},
      {"measurement": "MIC", "setting": "Escherichia coli [3]", "value": 0.5, "unit": "mg/L"},
      {"measurement": "MIC", "setting": "Escherichia coli [4]", "value": 0.064, "unit": "mg/L"},
      {"measurement": "MIC", "setting": "Acinetobacter baumannii [5]", "value": "> 256", "unit": "mg/L"},
      {"measurement": "MIC", "setting": "Escherichia coli [6]", "value": "> 256", "unit": "mg/L"},
      {"measurement": "MIC", "setting": "Acinetobacter baumannii [7]", "value": "> 256", "unit": "mg/L"}
    ]},
    {"smiles": "CO[C@@]1(NC(=O)Cc2cccs2)C(=O)N2C(C(=O)O)=C(COC(N)=O)CS[C@@H]21", "note": "[CEFOXITIN]", "values": [
      {"measurement": "MIC", "setting": "Escherichia coli [1]", "value": 6, "unit": "mg/L"},
      {"measurement": "MIC", "setting": "Acinetobacter baumannii [2]", "value": 8, "unit": "mg/L"},
      {"measurement": "MIC", "setting": "Escherichia coli [3]", "value": 96, "unit": "mg/L"},
      {"measurement": "MIC", "setting": "Escherichia coli [4]", "value": 6, "unit": "mg/L"},
      {"measurement": "MIC", "setting": "Acinetobacter baumannii [5]", "value": 12, "unit": "mg/L"},
      {"measurement": "MIC", "setting": "Escherichia coli [6]", "value": "> 256", "unit": "mg/L"},
      {"measurement": "MIC", "setting": "Acinetobacter baumannii [7]", "value": 192, "unit": "mg/L"}
    ]},
    {"smiles": "CC(C)(O/N=C(\\C(=O)N[C@@H]1C(=O)N2C(C(=O)[O-])=C(C[n+]3ccccc3)CS[C@H]12)c1csc(N)n1)C(=O)O", "note": "[CEFTAZIDIME]", "values": [
      {"measurement": "MIC", "setting": "Escherichia coli [1]", "value": "> 256", "unit": "mg/L"},
      {"measurement": "MIC", "setting": "Acinetobacter baumannii [2]", "value": 1.5, "unit": "mg/L"},
      {"measurement": "MIC", "setting": "Escherichia coli [3]", "value": 0.5, "unit": "mg/L"},
      {"measurement": "MIC", "setting": "Escherichia coli [4]", "value": 0.75, "unit": "mg/L"},
      {"measurement": "MIC", "setting": "Acinetobacter baumannii [5]", "value": "> 256", "unit": "mg/L"},
      {"measurement": "MIC", "setting": "Escherichia coli [6]", "value": "> 256", "unit": "mg/L"},
      {"measurement": "MIC", "setting": "Acinetobacter baumannii [7]", "value": "> 256", "unit": "mg/L"}
    ]},
    {"smiles": "C[C@@H](O)[C@H]1C(=O)N2C(C(=O)O)=C(S[C@@H]3CN[C@H](C(=O)N(C)C)C3)[C@H](C)[C@H]12", "note": "[MEROPENEM]", "values": [
      {"measurement": "MIC", "setting": "Escherichia coli [1]", "value": 0.047, "unit": "mg/L"},
      {"measurement": "MIC", "setting": "Acinetobacter baumannii [2]", "value": 0.064, "unit": "mg/L"},
      {"measurement": "MIC", "setting": "Escherichia coli [3]", "value": 0.25, "unit": "mg/L"},
      {"measurement": "MIC", "setting": "Escherichia coli [4]", "value": 0.016, "unit": "mg/L"},
      {"measurement": "MIC", "setting": "Acinetobacter baumannii [5]", "value": 1.5, "unit": "mg/L"},
      {"measurement": "MIC", "setting": "Escherichia coli [6]", "value": 4, "unit": "mg/L"},
      {"measurement": "MIC", "setting": "Acinetobacter baumannii [7]", "value": 6, "unit": "mg/L"}
    ]},
    {"smiles": "CO/N=C(\\C(=O)N[C@@H]1C(=O)N2C(C(=O)[O-])=C(C[N+]3(C)CCCC3)CS[C@H]12)c1csc(N)n1", "note": "[CEFEPIME]", "values": [
      {"measurement": "MIC", "setting": "Escherichia coli [1]", "value": 2, "unit": "mg/L"},
      {"measurement": "MIC", "setting": "Acinetobacter baumannii [2]", "value": 0.19, "unit": "mg/L"},
      {"measurement": "MIC", "setting": "Escherichia coli [3]", "value": 0.5, "unit": "mg/L"},
      {"measurement": "MIC", "setting": "Escherichia coli [4]", "value": 0.032, "unit": "mg/L"},
      {"measurement": "MIC", "setting": "Acinetobacter baumannii [5]", "value": 64, "unit": "mg/L"},
      {"measurement": "MIC", "setting": "Escherichia coli [6]", "value": 96, "unit": "mg/L"},
      {"measurement": "MIC", "setting": "Acinetobacter baumannii [7]", "value": "> 256", "unit": "mg/L"}
    ]},
    {"smiles": "C[C@@H](O)[C@H]1C(=O)N2C(C(=O)O)=C(SCCNC=N)C[C@H]12", "note": "[IMIPENEM ANHYDROUS]", "values": [
      {"measurement": "MIC", "setting": "Acinetobacter baumannii [2]", "value": 0.125, "unit": "mg/L"},
      {"measurement": "MIC", "setting": "Escherichia coli [3]", "value": 0.125, "unit": "mg/L"},
      {"measurement": "MIC", "setting": "Escherichia coli [4]", "value": 0.19, "unit": "mg/L"},
      {"measurement": "MIC", "setting": "Acinetobacter baumannii [5]", "value": 0.75, "unit": "mg/L"},
      {"measurement": "MIC", "setting": "Escherichia coli [6]", "value": 8, "unit": "mg/L"},
      {"measurement": "MIC", "setting": "Acinetobacter baumannii [7]", "value": 4, "unit": "mg/L"}
    ]}
  ]
}
